# FXN GAA850 act: FXN promoter activators, primary screen, cell-based, luciferase luminescence, HEK293 lucGAA850; HEK293 lucGAA850 FXN promoter luciferase reporter, 24 h; percent of 10 µM SAHA response; activation, % at 6 µM; hit rate 0.56% among 360,000; AID 540364, 2011;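 active means activation above the average of all compounds screened plus 3 SD, cutoff fixed separately per campaign, cut at about 7.5% in these data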
# m5-HT2A agonist: mouse Htr2a agonists via beta-arrestin recruitment, primary screen, cell-based, luminescence | CHO-K1 mHTR2A beta-arrestin complementation; percent of 30 µM serotonin response | hit rate 0.66% among 360,000 | AID 624169, 2012 | 5-hydroxytryptamine receptor 2A (Mus musculus), P35363 | activation, % at 7.6 µM;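 active means activation above a run cutoff, the mean activation of all tested compounds plus 3 SD, cut at about 14% in these data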
# Target sequence (P35363 whole entry, looked up): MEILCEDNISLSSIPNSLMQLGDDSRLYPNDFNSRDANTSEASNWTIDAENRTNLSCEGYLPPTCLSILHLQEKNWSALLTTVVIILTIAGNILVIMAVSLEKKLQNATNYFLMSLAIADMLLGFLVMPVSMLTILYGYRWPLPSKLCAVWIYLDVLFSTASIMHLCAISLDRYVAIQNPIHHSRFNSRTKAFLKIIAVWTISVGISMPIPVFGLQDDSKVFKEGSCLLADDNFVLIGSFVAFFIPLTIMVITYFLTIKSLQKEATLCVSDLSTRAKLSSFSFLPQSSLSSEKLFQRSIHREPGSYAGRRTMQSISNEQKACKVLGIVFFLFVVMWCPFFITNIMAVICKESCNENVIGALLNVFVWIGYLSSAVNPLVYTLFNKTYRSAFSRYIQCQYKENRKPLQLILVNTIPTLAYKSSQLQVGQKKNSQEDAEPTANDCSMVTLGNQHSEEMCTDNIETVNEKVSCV
# MC4R barr agon: MC4R agonists recruiting beta-arrestin, primary screen, cell-based, luminescence, agonist arm of biased-ligand search | U2OS MC4R beta-arrestin complementation; percent of melanotan II response, DMSO zero | hit rate 0.98% among 360,000 | activation, % at 8.9 µM;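 active means activation above a per-plate cutoff, the mean activation of sample wells on that plate plus 3 SD, cut at about 8% in these data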
# MC4R antag cAMP: MC4R antagonists of cAMP signaling, primary screen, cell-based, TR-FRET, antagonist arm of biased-ligand search; inhibition, % at 6.5 µM; MC4R-expressing cells, MTII-stimulated cAMP, LANCE TR-FRET; hit rate 0.48% among 360,000;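 active means inhibition above its plate's cutoff, the mean of tested wells on that plate plus 3 SD, cut at about 29% in these data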
#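 Material – human MC4R-expressing U2OS cells · Repeats – no replicates · Detection – TR-FRET with Eu-cAMP and labeled anti-cAMP, 671 nm · Times – compound 30 min, challenge 1 h, detection 1 h · Compound – single nominal compound dose of 6.5 µM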
# AHR activator: AHR activators, primary screen, cell-based, luminescence, luciferase reporter, human. Aryl hydrocarbon receptor (Homo sapiens), P35869. AHR-responsive luciferase reporter cells. activation, % at 5 µM. hit rate 2.5% among 320,000. AID 2796, 2010; in the data active means activation above about 47%
# GAA30 FXN cntr: GAA30 FXN promoter activators, confirmation, counter-screen for GAA850 frataxin promoter activator project, cell-based, luminescence, HEK293, lucGAA30, triplicate. shares compounds with FXN GAA850 act. HEK293 lucGAA30 FXN promoter luciferase, 24 h; DMSO = 0%, 5 µM ipriflavone = 100%. activation, % at 6 µM. hit rate 66% among 1,900;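 active means mean activation above the mean of solvent-only control wells plus 3 SD, cut at about 22% in these data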;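 further: counterscreen of GAA850 promoter hits where activity marks nonselective or luminescence artifacts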
# FXN GAA850 conf: FXN GAA850 promoter activators in reporter cells, confirmation, cell-based, luminescence, HEK293 lucGAA850, triplicate | shares compounds with FXN GAA850 act | HEK293 lucGAA850 FXN promoter luciferase reporter, 24 h; 100% = activation by SAHA | activation, % at 6 µM | hit rate 86% among 1,900 | AID 588351, 2011;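 active means mean activation above a set limit taken from the primary screen, cut at about 8% in these data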
# Hits are given with their value; n = inactive; x = no result shown; ! = not active in a repeat. A selection: hits, their analogues and other compounds. The true share with any hit is near 4.7%.
SMILES,FXN GAA850 act,m5-HT2A agonist,MC4R barr agon,MC4R antag cAMP,AHR activator,GAA30 FXN cntr,FXN GAA850 conf
COc1ccc(CNC(=O)c2ccc(N3CCC4(CC3)CC(c3ccc(Cl)cc3)=NO4)c(N)c2)cc1,x,x,x,x,n,x,x
COC(=O)CC(NS(=O)(=O)c1cccs1)c1ccc2c(c1)OCO2 (stereo not drawn),n,n,n,n,n,x,x
Nc1c2ccccc2nc2ccccc12,12.8!,n,n,n,n,n,94.0
O=C(Nc1ccccc1O)c1ccc(NC(=O)C2CC2)cc1,11,n,n,n,n,128,64
Cc1ccc(N(O)C(=O)NCCCCNC(=O)N(O)c2ccc(C)cc2)cc1,7.7,n,n,n,n,59,21
CCN(C[C@H]1N[C@@](CC)(C(=O)OC)[C@H]2C(=O)N(Cc3ccccc3)C(=O)[C@@H]12)C(=O)Nc1ccc(C)cc1,14,n,n,n,n,33,12
CC(C)C[C@@H](COCc1cccc(Cl)c1)N1CCN(C(=O)c2ccc(C(F)(F)F)cc2)CCC1=O,x,n,x,x,x,x,x
CCOc1ccc(NS(=O)(=O)c2ccc(C(=O)N(C)CCc3ccc(OC)c(OC)c3)cc2)cc1,9.7,n,n,n,n,26.9,14.8
CC(C)(C)OC(=O)N[C@H]1C=C[C@@H](OC(=O)CC(=O)OCC(F)(F)F)C1,n,n,n,n,x,x,x
CN(C)CCNc1ccc2ncn3c4ccc(O)cc4c(=O)c1c23,8.4,n,n,n,x,n,25.6
Cc1cc(NC(=O)c2ccc3nc(C)sc3c2)no1,7.7,n,n,n,n,111,33
COc1ccc(CC(=O)Nc2ccc(-c3noc(COc4ccccc4C)n3)cc2)cc1,n,n,n,n,n,x,x
Cc1cccc(C)c1-n1nnnc1C1(C)CCC(=O)N1Cc1cccc(C(F)(F)F)c1 (stereo not drawn),x,n,x,x,x,x,x
CC(C)Sc1nnc(-c2c[nH]c3ccccc23)n1C,n,n,n,n,n,x,x
C=CCn1c(SCC(=O)Nc2ccccc2OC)nc2c([nH]c3ccccc32)c1=O,12.7,n,n,n,n,n,12.1
COc1cc(/C=N/NC(=O)c2ccncc2)ccc1OC(=O)c1cc(OC)c(OC)c(OC)c1,n,n,n,n,n,x,x
CCCCC1(Cc2cccc([N+](=O)[O-])c2)C(=O)N(c2ccccc2)N(c2ccccc2)C1=O,8.2,n,n,n,n,n,n
O=C(Nc1ccc2c(c1)OCO2)C1Cc2c(-c3ccccc3Oc3ccccc3)ccnc2O1 (stereo not drawn),n,n,n,n,x,x,x
COC(=O)[C@@]1(C)[C@H]2C(=O)N(Cc3ccccc3)C(=O)[C@H]2[C@H]2CN=C(SCc3ccc(Cl)cc3)N21,15,n,n,n,x,30,11
COc1ccc(NC(=O)CSc2nnc3ccc(-c4cccnc4)nn23)c(OC)c1,n,n,n,n,n,x,x
C/C(=N\N=C\c1ccccc1F)c1nnn(-c2nonc2N)c1C,10.1,n,n,n,n,88.3,31.4
O=C(NCCCN1CCOCC1)C(=O)N/N=C/c1ccccc1O,n,n,n,n,n,x,x
O=C(c1ccc(C23CC4CC(CC(C4)C2)C3)o1)N1CCOCC1,9.7,n,n,n,n,34,22
CCOC(=O)C1(C)CCCCN1C(=O)c1ccccc1OC (stereo not drawn),n,n,n,n,x,x,x
COc1ccc(Cl)c2sc(N(CCN(C)C)C(=O)C3=COCCO3)nc12,n,n,n,n,x,x,x
SMILES,FXN GAA850 act,m5-HT2A agonist,MC4R barr agon,MC4R antag cAMP,AHR activator,GAA30 FXN cntr,FXN GAA850 conf
Cc1ccc(S(=O)(=O)N(C)C[C@@H]2OCc3ccccc3-c3c(n(C)c4ccccc34)C(=O)N([C@H](C)CO)C[C@@H]2C)cc1,12.8,n,n,n,x,n,8.8
O=C(Nc1ccnn1C1CCN(Cc2ccc(CO)o2)CC1)c1cccc(F)c1,n,n,n,n,x,x,x
CN(C)c1nc(N)c([N+](=O)[O-])c(NCc2ccccc2)n1,7.6,n,n,n,n,68.9,25.1
O=C(NCCc1ccccc1)c1coc(=O)c(Br)c1,8.0,n,n,n,x,n,21
Cc1ccc(S(=O)(=O)Nc2nc3ccccc3nc2N2CCOCC2)cc1,n,n,n,n,n,x,x
CCN(C[C@H]1N[C@@](CC)(C(=O)OC)[C@H]2C(=O)N(Cc3ccccc3)C(=O)[C@@H]12)C(=O)COc1ccccc1,8.0,n,n,n,n,28,14
CCN(C[C@H]1N[C@@](CC)(C(=O)OC)[C@H]2C(=O)N(Cc3ccccc3)C(=O)[C@@H]12)C(=O)Nc1ccc(Cl)cc1,15,n,n,n,n,31,14
COCCNC(=O)CN1CCCCCC1,n,n,n,n,n,x,x
O=S(=O)(Nc1nc2ccccc2nc1N1CCN(c2ccccc2)CC1)c1ccc(F)cc1,8.0,n,n,n,n,n,9.7
COc1ccc(NC(=O)Nc2nnc(Cc3ccccc3)s2)cc1,n,n,n,n,n,x,x
CCN(CC)S(=O)(=O)c1ccc(C)c(NC(=O)COC(=O)CCC(=O)c2cccs2)c1,n,n,n,n,n,x,x
CC(C)(C)NC(=O)/C(=C/c1ccco1)c1ccccc1,n,n,n,n,n,x,x
O=C(Nc1ccc(C(=O)N2CCOCC2)cc1)c1ccccc1Cl,n,n,n,n,x,x,x
CCCC(=O)Nc1ccc2c(c1)C(=O)N(C)C[C@@H](OC)[C@H](C)CN(Cc1ccc(-c3ccccn3)cc1)[C@@H](C)CO2,x,n,x,x,x,x,x
COc1ccc(/C=C/C(=O)Nc2ccc(-n3nncc3-c3ccc(OC)c(OC)c3)cc2)cc1OC,8.9,n,n,n,n,23,17
CCCCNC(=O)c1[nH]c(C2CCNCC2)nc1-c1cccc(C(F)(F)F)c1,x,n,x,x,x,x,x
Cc1ccc(/C=C/C(=O)NC2CCCCCCC2)o1,11,n,n,n,n,99,49
